Screening data (PubChem)
The list is not random: actives were taken first. Their share in the collection is about 2.1%.
Autophagy mod: modulators of autophagy. MEF GFP-LC3 puncta imaging; test concentration mostly 10 µM. calls only at 10 µM (by protocol). 190,000 tested, 0.98% active. AID 463193;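 active = percentage of spot-positive cells more than 3 SD above its plate mean, without a fluorescence outlier flag or 80% toxicity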;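 also: spot-positive cell cutoff set from DMSO-treated cells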
Hsp70 act: transcriptional activators of Hsp70. activation, % at 10 µM. 200,000 tested, 0.04% active. HeLa Hsp70 promoter luciferase reporter, luminescence; scaled: vehicle 0, proteasome-inhibitor control 100%;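 active = activation above the mean across all tested compounds plus 3 SD, cutoff set per campaign, cut at about 5.5% in these data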;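 also: 100% = MG132 at 30 µM as the positive control and 0% = DMSO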
MT stabilizer: microtubule stabilization, imaging screen; HeLa tubulin immunostaining HCS, 24 h; share of cells brighter than vehicle mean+2SD; % tubulin-high responders, % at 10 µM; 200,000 tested, 0.83% active; AID 2205;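 active = plate Z-score above 3 for both tubulin-high and condensed-nucleus cell shares, with cell loss under 80%, at 10 µM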;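 also: anti alpha tubulin signal scored within the nucleus-defined area of each cell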
Dynein cargo inh: blocks dynein driven cargo transport along microtubules; 3617.4 mouse cells, GR-EGFP nuclear translocation imaging; test concentration mostly 20 µM; stimulated with dexamethasone, 1 µM; stronger effect = lower value; z-score, hits read low; 220,000 tested, 0.47% active;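 active = plate z-score of nuclear minus cytoplasmic receptor signal below a set negative limit, without overly bright fluorescence or cell loss, cut at about -3.5 in these data, passing the limit was not always enough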;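 also: z-score of nuclear minus cytoplasmic ring GR-EGFP intensity difference per well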
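Also added: dexamethasone, 1.0 µM final. Medium: tet-free, stripped-serum medium. Detection: fixed, Hoechst-stained cells imaged at 10x for EGFP. Read-out: nuclear-to-cytoplasmic GR-EGFP distribution per well. Times: induction 48 h, compound 1 h, agonist 30 min.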
bCat nuc transl: beta-catenin nuclear translocation modulation; 190,000 tested, 0.3% active; HeLa beta-catenin nuclear translocation, immunofluorescence imaging; nuclear translocation activity, % at 5 µM;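 active = nuclear translocation activity above 50% at 5 µM, with a well cell count of 50 or more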;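 also: per-cell ratio of nuclear to cytoplasmic median beta-catenin stain intensity; plate controls were DMSO negative control for no effect and GSK-3 inhibitor IX positive control for full effect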
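Test system: human HeLa cells, native beta-catenin. Compound dosing: 5 µM primary single dose, 0.1% DMSO, 0.02–20 µM confirmation series. Incubation: compound exposure 24 h at 37°C. Detection: beta-catenin immunostaining with DAPI counterstain, 20x imaging, 6 fields/well. Read-out basis: Nuclear/cytoplasmic beta-catenin signal ratio, % activation.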
Active calls of the source: *; i = inactive; . = not tested or not shown; + = active, no number.

SMILES | Autophagy mod | Hsp70 act | MT stabilizer | Dynein cargo inh | bCat nuc transl
CCOC(=O)C1CCCN(CCC(=O)Nc2cccc(C)c2)C1 (stereo not drawn) | + | -0.4 | 1.7 | 1.06 | 1.0
CCN1/C(=N\N)c2cccc3cccc1c23 | + | -0.2 | 18.8 | 0.244 | -0.1
Cc1c(C(=O)Nc2ccc3c4c(cccc24)CC3)cccc1[N+](=O)[O-] | i | 0.8 | 21.8* | 1.74 | -2.4
CN(N)c1nc(-c2ccccc2)nnc1C(F)(F)F | i | -0.3 | 2.5 | 0.482 | 3.1
COc1cc(/C=N/NC(=O)c2ccccc2)ccc1O | i | -0.1 | 9.6 | 0.0804 | -2.4
CNC(=O)CN(c1ccc(OC)cc1)S(=O)(=O)c1ccc(F)cc1 | i | 0.0 | 3.3 | 0.33 | -2.7
CC1CC(=O)c2c(cc3c(-c4c(O)cc(O)c5c(O)c6c(cc45)OC(C)CC6=O)c(O)cc(O)c3c2O)O1 (stereo not drawn) | i | 0.2 | 32.0* | -1.7 | -2.7
O=C(c1ccco1)N1c2ccccc2Sc2ccccc21 | i | 0.1 | 4.1 | 1.08 | -0.7
N=c1c2c(-c3ccccc3)c(-c3ccccc3)n(Cc3ccco3)c2ncn1Cc1ccccc1 | + | -0.2 | 5.4 | -0.905 | .
C/C(CCc1oc2ccccc2c1-c1ccc(C)o1)=N/O | i | -0.3 | 2.2 | -1.06 | -4.5
O=C(Cc1ccc(-c2ccccc2)cc1)NCc1ccccc1 | i | 0.4 | 5.6 | -0.157 | 55.2*
COCCn1nnnc1C(C(C)C)N(Cc1ccccc1)Cc1cc2cc(OC)ccc2[nH]c1=O (stereo not drawn) | i | -0.2 | 2.7 | -0.992 | -2.2
CCOC(=O)C1(CCOc2ccccc2)CCN(Cc2ccc(-n3cccn3)cc2)CC1 | i | -0.1 | 1.6 | 0.0875 | -1.4
COc1ccc(NC(=O)c2ccc(COc3ccc(C)cc3)o2)cc1 | i | -0.2 | 1.3 | 0.916 | 0.3
Cc1sc2nc(C(C)C)nc(SCC(=O)N3c4ccccc4CC3C)c2c1C (stereo not drawn) | + | -0.2 | 4.9 | 0.898 | -0.2
Cc1ccc(-c2nnc3n2N=C(c2ccc(Br)cc2)CS3)cc1 | i | -0.3 | 3.5 | 0.575 | 0.4
CCOc1cc(/C=C/c2nc3cc(C)c(C)cc3s2)ccc1OCC(=O)N1CCOCC1 | i | -0.5 | 1.9 | 0.191 | -0.6
Cc1ccc(/C=N/NC(=O)CCCOc2ccc(Cl)cc2Cl)cc1 | i | -0.1 | 14.9 | 0.402 | 115.1*
Nc1nc(CN2CCN(c3ccccc3)CC2)nc(Nc2ccc(Cl)cc2)n1 | i | -0.3 | 4.5 | -0.276 | -1.7
Cc1ccc(C(=O)NC2CCc3ccccc3C2=O)cc1 (stereo not drawn) | i | 0.0 | 3.1 | -0.156 | -1.0
CCCCn1c(=N)n(CC(=O)c2ccc([N+](=O)[O-])cc2)c2ccccc21 | + | 0.0 | 6.0 | -0.723 | -1.4
CCOC(=O)C1CCN(C(=O)c2ccc(CNS(=O)(=O)c3ccc(OC)cc3)cc2)CC1 | + | 0.4 | 2.7 | -0.28 | -0.3
CCOc1cc(-n2cnnn2)c(OCC)cc1NC(=O)c1cc2ccc(N(CC)CC)cc2oc1=O | + | 0.4 | 3.2 | -1.48 | .
O=C(c1ccc2c(Cl)c3c(nc2c1)CCCC3)N1CCC(N2CCCCC2)CC1 | i | -0.1 | 6.0 | -3.12 | -2.3
CCCCn1nc(C(=O)Nc2cc(S(=O)(=O)N(C)C)ccc2C)c2ccccc2c1=O | . | . | . | -0.801 | 0.8
SMILES | Autophagy mod | Hsp70 act | MT stabilizer | Dynein cargo inh | bCat nuc transl
Cc1ccc(/C=C2/NC(=O)N(c3ccccc3)C2=O)o1 | i | 0.3 | 1.5 | -0.0402 | -0.9
O=C(N/N=C/c1c[nH]c2ccccc12)c1cc(-c2ccc3ccccc3c2)n[nH]1 | i | -0.5 | 25.6* | 0.809 | 80.5*
CN(C(=O)c1cccs1)c1ccc(OCC(=O)Nc2ccc(C(=O)O)cc2)cc1 | . | . | . | -0.351 | -0.5
CN(C)c1ccc2c(c1)OC(N)=C(C#N)C2c1cccc(F)c1 (stereo not drawn) | i | 0.0 | 7.7 | 0.00304 | 98.8*
COc1ccc(-c2nc(SCC(=O)Nc3nccs3)c(-c3ccc(Cl)cc3)[nH]2)cc1 | i | 0.1 | 15.4* | -0.417 | -0.5
O=C(N/N=C/c1ccc(OC(F)F)cc1OC(F)F)c1cccc(S(=O)(=O)N2CCOCC2)c1 | i | -0.1 | 2.9 | 0.339 | 0.6
CC(C)OP(=O)(OC(C)C)C(O)c1ccc(N(C)C)cc1 (stereo not drawn) | . | . | . | -0.221 | -0.7
COC(=O)CCC(=O)NC(=S)Nc1sc(C)c(C)c1C(N)=O | i | 0.3 | 21.2* | -0.157 | 1.3
CNC(=S)NNC(=O)c1cc(C(C)(C)C)nn1Cc1ccc(F)cc1 | . | . | . | -0.204 | -0.9
COc1ccc(NC(=O)c2cccnc2)c([N+](=O)[O-])c1 | i | -0.4 | 21.7* | 2.28 | 2.9
COc1ccc(Nc2nnc(SCc3cn4c(C)cccc4n3)s2)cc1 | i | -0.1 | 19.2* | 0.499 | 10.3
COn1c(SCc2ccc(C)cc2C)nc2ccccc2c1=O | i | -0.3 | 40.7* | -1.18 | 50.6*
CCOC(=O)N1CCC(NC(=O)c2cc3c(-c4cccc(OC)c4)nn(C)c3s2)CC1 | i | -0.3 | 7.7* | -0.974 | -0.4
Cn1cccc1Cc1nnc(SCC(=O)Nc2ccc(Cl)cc2)n1-c1ccc(F)cc1 | + | -0.4 | 2.6 | -0.107 | -3.1
O=C(Cc1ccc(-c2ccccc2)cc1)NCc1cccnc1 | i | -0.3 | 13.0* | 1.55 | 45.2
O=C(Nc1nnc(SCc2ccc(F)cc2)s1)C1CC(=O)N(Cc2ccccc2)C1 (stereo not drawn) | i | -0.2 | 3.0 | -0.535 | -0.6
CC(C)OCCCN1C(=O)c2[nH]nc(-c3ccccc3O)c2C1c1cccc(Cl)c1 (stereo not drawn) | i | -0.2 | 16.0 | 0.313 | -8.0
CCOc1cc(N2CCOCC2)c(OCC)cc1NC(=O)CSc1ncn[nH]1 | i | 0.1 | 4.0 | -1.26 | -1.1
COc1cc(C2Nc3ccc4ncccc4c3C3=C2C(=O)CC(C)(C)C3)cc(OC)c1O (stereo not drawn) | i | -0.2 | 3.1 | 0.269 | -5.0
CO/N=C/C(=N\Nc1ccc(C)cc1)C(=O)c1ccc(OC)cc1 | + | 0.0 | 53.0* | 0.136 | .
C=CCCC(=O)Nc1nc(C)c(-c2csc(Nc3ccccc3OC)n2)s1 | i | -0.3 | 35.7 | 0.346 | 56.4*
COc1ccc(C(=O)/C(C#N)=N/Nc2ccccc2[N+](=O)[O-])cc1 | i | 0.1 | 10.8 | -0.308 | 59.1*
COc1ccc(NC(=O)c2cc3ccc4c5ccccc5[nH]c4c3cc2O)cc1 | . | . | . | 0.623 | -0.4
Cc1cc(C)n(-c2nc3sc4c(c3c(=O)[nH]2)CCCC4)n1 | + | 0.2 | 2.0 | 0.433 | 2.7
Cn1cnnc1SCC(=O)N/N=C/c1ccc(OCC(N)=O)cc1 | . | . | . | -0.0232 | 2.1
O=C(N=Nc1c(O)[nH]c2ccc(Br)cc12)c1ccccc1-n1cccc1 | i | 0.0 | 10.1 | 1.07 | 153.5*
